According to ChEMBL document CHEMBL2046427, “Nonhematotoxic naphthalene diimide modified by polyamine: synthesis and biological evaluation” (J Med Chem, 2012):
The source made the active and inactive calls. The calls are words filed in the database; no cut-off is given here.

Columns and labels:
MDA-MB-231 = test: Cytotoxicity against human MDA-MB-231 cells after 48 hrs by MTT assay; assay type: functional, cell-based; details: MDA-MB-231, 48 h
Method in brief: (§1)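 MTT conversion assay at 37 °C, 5% CO₂. […] Inhibition relative to untreated cells as 100%; IC50 by linear regression, mean of three independent experiments.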

K562 = test: Cytotoxicity against human K562 cells after 48 hrs by MTT assay; assay type: functional, cell-based; details: K562, 48 h; method in brief: as §1
HepG2 [1] = test: Cytotoxicity against human HepG2 cells after 48 hrs by MTT assay; assay type: functional, cell-based; details: HepG2, 48 h; method in brief: as §1
HepG2 [2] = test: Cytotoxicity against human HepG2 cells assessed as cell nuclear shrinkage at 1 to 30 uM after 48 hrs by Hoechst 33342-based fluorescence-based high-content screening assay; assay type: functional
Method in brief: (§2)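 HepG2 seeded 5 × 10³/well; after 12 h treated at 1, 5, 10, 15 and 30 μM for 48 h. Multiparameter cytotoxicity kit staining imaged by high-content screening: Hoechst 33342 for nuclear morphology, permeability dye (green nuclei) for membrane integrity, mitochondrial potential dye, and a weak-base dye for lysosomal mass/pH.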

HepG2 [3] = test: Cytotoxicity against human HepG2 cells assessed as mitochondrial permeability augmentation at 1 to 30 uM after 48 hrs by fluorescence-based high-content screening assay; assay type: functional, cell-based; method in brief: as §2
HepG2 [4] = test: Cytotoxicity against human HepG2 cells assessed as decrease in mitochondrial membrane potential at 1 to 30 uM after 48 hrs by fluorescence-based high-content screening assay; assay type: functional, cell-based; method in brief: as §2
HepG2 [5] = test: Cytotoxicity against human HepG2 cells assessed as acruement in lysosomal mass/pH at 1 to 30 uM after 48 hrs by fluorescence-based high-content screening assay; assay type: functional, cell-based; method in brief: as §2
HCT-116 = test: Cytotoxicity against human HCT116 cells after 48 hrs by MTT assay; assay type: functional, cell-based; details: HCT-116, 48 h; method in brief: as §1

SMILES	IC50 (MDA-MB-231) [µM]	IC50 (K562) [µM]	IC50 (HepG2 [1]) [µM]	Activity (HepG2 [2])	Activity (HepG2 [3])	Activity (HepG2 [4])	Activity (HepG2 [5])	IC50 (HCT-116) [µM]
NCCCNCCCCN1C(=O)c2ccc3c4c(ccc(c24)C1=O)C(=O)N(CCCCNCCCN)C3=O	20.2	21.2	33.3	–	–	–	–	–
NCCCCNCCCCNCCCCN1C(=O)c2ccc(-c3ccc4c(c3)C(=O)N(CCCCNCCCCNCCCCN)C4=O)cc2C1=O	> 50	–	> 50	inactive	inactive	inactive	inactive	> 50
NCCCCNCCCCN1C(=O)c2ccc3c4c(ccc(c24)C1=O)C(=O)N(CCCCNCCCCN)C3=O	27.6	41	43.8	–	–	–	–	–
NCCCCNCCCCNCCCCN1C(=O)c2cccc3c(-c4ccccc4)ccc(c23)C1=O	19.1	14.2	32.1	–	–	–	–	–
NCCCNCCCN1C(=O)c2ccc3c4c(ccc(c24)C1=O)C(=O)N(CCCNCCCN)C3=O	2.95	1.01	2.83	–	–	–	–	5.02
NCCCNCCCCNCCCN1C(=O)c2cccc3c(-c4ccccc4)ccc(c23)C1=O	14.5	14.2	15.8	–	–	–	–	–
NCCCNCCCNCCCN1C(=O)c2ccc(-c3ccc4c(c3)C(=O)N(CCCNCCCNCCCN)C4=O)cc2C1=O	> 50	–	> 50	–	–	–	–	> 50
